26 compounds from ChEMBL document CHEMBL1909506, “Synthesis and anti-tumor activities of N'-benzylidene-2-(4-oxothieno[2,3-d]pyrimidin-3(4H)-yl)acetohydrazone derivatives” (Bioorg Med Chem Lett, 2011) can be followed below.

The source made the active and inactive calls. No cut-off for these calls is given here.

The target in assay [1] is Induced myeloid leukemia cell differentiation protein Mcl-1 (Homo sapiens) (UniProt Q07820). Put plainly: Inhibition of mouse/human MCL1 expressed in Escherichia coli BL21 at 1 uM to 50 uM using FAM-labeled Bid-BH3 as tracer by fluorescence polarization assay. A general note: Fluorescence polarisation rises when a labelled molecule tumbles more slowly, as on binding a larger partner.

The subject of a further assay is MDA-MB-231. Put plainly: Cytotoxicity against human MDA-MB-231 cells assessed as growth inhibition at 20 uM after 48 hrs by MTT assay. Type of assay: functional. As to conditions: for inhibition of growth at 20 µM: MDA-MB-231, 48 h, read-out: GI. In a few lines:
(§1)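 Single-concentration screen at 20 µM. Cell growth inhibition read by standard MTT assay after 48 h treatment and expressed as inhibition ratio.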
(In general: Tetrazolium dyes change colour on reduction, which living cells bring about.)

Another assay has as its system A549. Put plainly: Cytotoxicity against human A549 cells assessed as growth inhibition at 20 uM after 48 hrs by MTT assay. Particulars: for inhibition of growth at 20 µM: A549, 48 h, read-out: GI. Type of assay: functional. In outline: as §1
The subject of the next assay is HeLa. The assay is described as follows: Cytotoxicity against human HeLa cells assessed as growth inhibition at 20 uM after 48 hrs by MTT assay. Type of assay: functional. As to conditions: for inhibition of growth at 20 µM: read-out: GI. In a few lines:
as §1

For the compound `O=C(Cn1cnc2sc3c(c2c1=O)CCC3)N/N=C/c1ccccc1O`, the inhibition result in assay [1] is “inactive”. Moreover, the results for the inhibition of growth at 20 µM in the assay on MDA-MB-231, with A549 and in the assay on HeLa were 36%, 22% and 23%, respectively.

In the case of `Cc1csc2ncn(CC(=O)N/N=C/c3ccc(Cl)c([N+](=O)[O-])c3)c(=O)c12`, the inhibition entry in assay [1] was “inactive”. Besides, the inhibition of growth at 20 µM in the assay with MDA-MB-231 was determined as 13%; in the assay on A549, 13%; in the assay on HeLa it was 18%.

As to `O=C(Cn1cnc2sc3c(c2c1=O)CCCC3)N/N=C/c1ccc(Cl)c([N+](=O)[O-])c1`, the inhibition entry in assay [1] was “inactive”. The inhibition of growth at 20 µM in the assay on MDA-MB-231 was found to be 38%; in the assay on A549, 10%; in the assay with HeLa it was 27%.

In the case of `N#Cc1ccc(/C=N/NC(=O)Cn2cnc3sc4c(c3c2=O)CCC4)cc1`, the inhibition result in assay [1] was “inactive”. Besides, the “growth inhibition (GI)” value in the assay with MDA-MB-231, in the assay on A549 and in the assay with HeLa was “inactive” each time.

`Cc1csc2ncn(CC(=O)N/N=C/c3ccc(Cl)c(F)c3)c(=O)c12`: in assay [1], the inhibition entry is “inactive”. For the same compound, the “growth inhibition (GI)” value in the assay with MDA-MB-231, with A549 and in the assay on HeLa was “inactive” throughout.

Consider `O=C(Cn1cnc2scc(-c3ccc(Cl)cc3)c2c1=O)N/N=C/c1cccc([N+](=O)[O-])c1`, for which the inhibition entry in assay [1] is “inactive”. In addition, the “growth inhibition (GI)” value in the assay on MDA-MB-231, with A549 and in the assay on HeLa was “inactive” each time.

In the case of `O=C(Cn1cnc2scc(-c3ccccc3)c2c1=O)N/N=C/c1ccc(Cl)c(F)c1`, in assay [1], the inhibition result was “inactive”. Besides, the “growth inhibition (GI)” value in the assay with MDA-MB-231, in the assay with A549 and in the assay with HeLa was “inactive” throughout.

In the case of `O=C(Cn1cnc2sc3c(c2c1=O)CCC3)N/N=C/c1cccc(O)c1`, the inhibition entry in assay [1] is “inactive”. Further, the “growth inhibition (GI)” value in the assay on MDA-MB-231, in the assay on A549 and with HeLa was “inactive” in each case.

Take `O=C(Cn1cnc2sc3c(c2c1=O)CCCCC3)N/N=C/c1ccccc1O`: in assay [1], the inhibition entry is “inactive”. Besides, the inhibition of growth at 20 µM turned out to be 40% in the assay on MDA-MB-231, 29% in the assay with A549 and 36% in the assay with HeLa.

With `N#Cc1ccc(/C=N/NC(=O)Cn2cnc3sc4c(c3c2=O)CCCCC4)cc1`, the inhibition result in assay [1] was “inactive”. For the same compound, the inhibition of growth at 20 µM is 14% with MDA-MB-231, 10% in the assay with A549 and 11% with HeLa.

Consider `O=C(Cn1cnc2sc3c(c2c1=O)CCC3)N/N=C/c1ccc(Cl)c([N+](=O)[O-])c1`, for which, in assay [1], the inhibition entry was “inactive”. Besides, the inhibition of growth at 20 µM in the assay with MDA-MB-231 was found to be 41%; in the assay with HeLa, 34%. Moreover, the “growth inhibition (GI)” value in the assay with A549 is “inactive”.

As to `O=C(Cn1cnc2scc(-c3ccc(Cl)cc3)c2c1=O)N/N=C/c1ccccc1O`, in assay [1], the inhibition result was “inactive”. Moreover, the inhibition of growth at 20 µM stood at 39% in the assay with MDA-MB-231, 48% in the assay on A549 and 43% in the assay on HeLa.

With `Cc1cc(-c2csc3ncn(CC(=O)N/N=C/c4ccccc4O)c(=O)c23)ccc1Cl`, the inhibition entry in assay [1] was “inactive”. For the same compound, the values for the inhibition of growth at 20 µM in the assay with MDA-MB-231, in the assay on A549 and with HeLa were 37%, 35% and 33%, respectively.

Consider `N#Cc1ccc(/C=N/NC(=O)Cn2cnc3scc(-c4ccc(Cl)cc4)c3c2=O)cc1`, for which, in assay [1], the inhibition entry was “inactive”. The “growth inhibition (GI)” value with MDA-MB-231, in the assay with A549 and in the assay with HeLa was “inactive” each time.

Consider `O=C(Cn1cnc2scc(-c3ccc(Cl)cc3)c2c1=O)N/N=C/c1ccc(Cl)c(F)c1`, for which the inhibition result in assay [1] is “inactive”. Also, the “growth inhibition (GI)” value with MDA-MB-231, with A549 and in the assay with HeLa was “inactive” throughout.

Consider `O=C(Cn1cnc2sc3c(c2c1=O)CCC3)N/N=C/c1ccc(Cl)c(F)c1`, for which the inhibition entry in assay [1] is “inactive”. Further, the inhibition of growth at 20 µM in the assay on MDA-MB-231 turned out to be 29%; in the assay on A549, 47%; with HeLa, 54%.

For the compound `N#Cc1ccc(/C=N/NC(=O)Cn2cnc3scc(-c4ccccc4)c3c2=O)cc1`, the inhibition result in assay [1] is “inactive”. The “growth inhibition (GI)” value with MDA-MB-231, with A549 and with HeLa was “inactive” each time.

For `O=C(Cn1cnc2scc(-c3ccc(Cl)cc3)c2c1=O)N/N=C/c1ccc(O)c(O)c1`, the inhibition entry in assay [1] was “inactive”. Further, the “growth inhibition (GI)” value in the assay on MDA-MB-231, in the assay on A549 and in the assay with HeLa was “inactive” each time.

With `O=C(Cn1cnc2sc3c(c2c1=O)CCCCC3)N/N=C/c1ccc(O)cc1`, the inhibition result in assay [1] was “inactive”. Besides, the “growth inhibition (GI)” value in the assay on MDA-MB-231, in the assay with A549 and in the assay on HeLa was “inactive” in each case.

Take `O=C(Cn1cnc2sc3c(c2c1=O)CCCCC3)N/N=C/c1ccc(Cl)c(F)c1`: in assay [1], the inhibition result was “inactive”. The inhibition of growth at 20 µM in the assay with MDA-MB-231 is 28%; in the assay on A549 it was 43%; with HeLa it was 50%.

Regarding `O=C(Cn1cnc2sc3c(c2c1=O)CCCCC3)N/N=C/c1cccc(O)c1`, the inhibition entry in assay [1] is “inactive”. Further, the “growth inhibition (GI)” value in the assay with MDA-MB-231, in the assay on A549 and in the assay on HeLa was “inactive” in each case.

In the case of `O=C(Cn1cnc2scc(-c3ccc4ccccc4c3)c2c1=O)N/N=C/c1cccc([N+](=O)[O-])c1`, the inhibition entry in assay [1] was “inactive”. In addition, the “growth inhibition (GI)” value in the assay with MDA-MB-231, with A549 and in the assay on HeLa was “inactive” in each case.

`O=C(Cn1cnc2scc(-c3ccc4ccccc4c3)c2c1=O)N/N=C/c1ccc(Cl)c(F)c1`: the inhibition result in assay [1] was “inactive”. The “growth inhibition (GI)” value in the assay on MDA-MB-231, in the assay with A549 and in the assay with HeLa was “inactive” throughout.

For `N#Cc1ccc(/C=N/NC(=O)Cn2cnc3sc4c(c3c2=O)CCCC4)cc1`, in assay [1], the inhibition result was “inactive”. Also, the “growth inhibition (GI)” value in the assay on MDA-MB-231, with A549 and in the assay with HeLa was “inactive” each time.

For the compound `O=C(Cn1cnc2sc3c(c2c1=O)CCC3)N/N=C/c1ccc(O)cc1`, in assay [1], the inhibition result was “inactive”. Also, the figures for the inhibition of growth at 20 µM in the assay with MDA-MB-231, with A549 and in the assay with HeLa were 25%, 27% and 29%, respectively.

Turning to `O=C(Cn1cnc2sc3c(c2c1=O)CCCC3)N/N=C/c1ccc(Cl)c(F)c1`, the inhibition entry in assay [1] was “inactive”. Besides, the inhibition of growth at 20 µM with MDA-MB-231 came to 39%; in the assay with A549 it was 26%; in the assay with HeLa it was 41%.
